Assay results published in ChEMBL document CHEMBL1124643 (J Med Chem, 1989).

How the values were obtained:
Phosphodiesterase 1 [1] = biological target: T1, Phosphodiesterase 1 (Bos taurus, UniProt Q01061+P14100); assay: Inhibitory activity against phosphodiesterase was determined in vitro using bovine aorta, at 1 uM cGMP in the presence of calcium (10 uM) and calmodulin (15 nM); assay type: protein assay
In short: (§1)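 Calmodulin-dependent PDE peak taken from DEAE-trisacryl gradient fractions of a 105000g vascular smooth muscle supernatant. Assayed with 1 μM cGMP substrate, CaCl2 and excess bovine brain calmodulin, keeping hydrolysis ≤15%. Drugs in DMSO or DMF, final solvent ≤1%. IC50 from linear regression of % activity vs log concentration, using at least six points. Mean ± SEM of three separate enzyme preparations.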

[2] = biological target: cAMP phosphodiesterase (Bos taurus); assay: Inhibitory activity against phosphodiesterase was determined in vitro using bovine aorta, at 1 uM cAMP for cAMP-PDE.
[3] = biological target: T2, cGMP-specific 3',5'-cyclic phosphodiesterase (Bos taurus, UniProt Q28156); assay: Inhibitory activity against phosphodiesterase was determined in vitro using bovine aorta, at 1 uM cGMP for cGMP-PDE.
[4] = Inhibition of phosphodiesterase from bovine aorta with 1 uM cGMP calcium (10 uM) and calmodulin (15 nM); design: species or system Bos taurus; in short: as §1
[5] = biological target: T2, cGMP-specific 3',5'-cyclic phosphodiesterase; assay: Inhibition of cGMP-PDE phosphodiesterase from bovine aorta using 1 uM cGMP (insignificant)
[6] = biological target: T2, cGMP-specific 3',5'-cyclic phosphodiesterase; assay: Inhibition of cGMP-PDE phosphodiesterase from bovine aorta using 1 uM cGMP
In short: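 Enzyme from the 105000g supernatant, separated on DEAE-trisacryl with a 0–0.4 NaCl gradient; the cGMP-PDE peak was dialysed and stored at −80 °C. Assayed without calcium, with EGTA, at 1 μM cGMP, keeping hydrolysis ≤15%. Drugs were in DMSO or DMF, ≤1% final.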

[7] = biological target: cAMP phosphodiesterase (Bos taurus); assay: Inhibitory activity against phosphodiesterase was determined in vitro using bovine aorta, at 1 uM cAMP for cAMP-PDE.; remark: listed apart in the source
Phosphodiesterase 1 [8] = biological target: T1, Phosphodiesterase 1; assay: Inhibition of phosphodiesterase from bovine aorta with 1 uM cGMP calcium (10 uM) and calmodulin (15 nM) (insignificant); assay type: protein assay; in short: as §1
Phosphodiesterase 1 [9] = biological target: T1, Phosphodiesterase 1; assay: Inhibitory activity against […] phosphodiesterase was determined in vitro using bovine aorta, at 1 uM cGMP in the presence of calcium (10 uM) and calmodulin (15 nM); Compound is insignificant.; assay type: protein assay
[10] = biological target: T2, cGMP-specific 3',5'-cyclic phosphodiesterase; assay: Inhibitory activity against phosphodiesterase was determined in vitro using bovine aorta, at 1 uM cGMP for cGMP-PDE;Compound is insignificant.
[11] = biological target: cAMP phosphodiesterase (Bos taurus); assay: Inhibition of cAMP-PDE phosphodiesterase from bovine aorta using 1 uM cAMP (insignificant)

SMILES | IC50 (Phosphodiesterase 1 [1]) | IC50 [2] | IC50 [3] | IC50 (Phosphodiesterase 1 [9]) | other results
COc1ccc(C2CNC(=O)C2)cc1O (centres undefined) | > 0.001 M | > 0.001 M | > 1000 µM |  | 
CCCCOc1ccc(C2CNC(=O)C2)cc1OC (centres undefined) | > 0.001 M | > 0.001 M | > 1000 µM |  | 
COc1ccc(C2CNC(=O)C2)cc1OCCCC(=O)N(C)C1CCCCC1 (centres undefined) | > 0.001 M | 34 µM | > 1000 µM |  | 
COc1ccc(C2CC(=O)N(c3ccccc3)C2)cc1OC (centres undefined) |  |  |  |  | IC50 [4]: 230 µM; IC50 [5]: > 1000 µM
COc1ccc(C2CNC(=O)C2C)cc1OC (centres undefined) | > 0.001 M | 22 µM | > 1000 µM |  | 
O=C1CC(c2ccccc2)CN1 (centres undefined) | > 0.001 M |  |  |  | IC50 [6]: > 1000 µM
COc1ccc(C2CC(=O)N(C(=O)c3ccccc3)C2)cc1OC (centres undefined) |  |  |  |  | IC50 [7]: 58 µM; IC50 (Phosphodiesterase 1 [8]): > 0.001 M; IC50 [5]: > 1000 µM
CCOC(=O)CCCOc1cc(C2CNC(=O)C2)ccc1OC (centres undefined) | > 0.001 M | 30 µM | > 1000 µM |  | 
COc1ccc(C2CC(=O)N(Cc3ccccc3)C2)cc1OC (centres undefined) |  |  |  | > 0.001 M | IC50 [10]: > 1000 µM
COc1ccc(C2CNC(=O)C2)cc1OCc1ccccc1 (centres undefined) | > 0.001 M | 96 µM | 174 µM |  | 
C#CCOc1cc(C2CNC(=O)C2)ccc1OC (centres undefined) | > 0.001 M |  | > 1000 µM |  | 
CCC(C)COc1cc(C2CNC(=O)C2)ccc1OC (centres undefined) | > 0.001 M |  | 200 µM |  | 
CCCCOc1cccc(C2CNC(=O)C2)c1 (centres undefined) | > 0.001 M | > 0.001 M |  |  | IC50 [6]: > 1000 µM
CCCCOc1ccc(C2CNC(=O)C2)cc1 (centres undefined) |  |  |  | > 0.001 M | IC50 [11]: > 0.001 M; IC50 [10]: > 1000 µM
COc1ccc(C2CC(=O)N(C(C)=O)C2)cc1OC (centres undefined) |  |  |  | > 0.001 M | IC50 [7]: 25 µM; IC50 [6]: > 1000 µM
COc1cc2c(cc1OC)[C@@H]1CNC(=O)[C@@H]1CC2 |  |  |  | > 0.001 M | IC50 [7]: 220 µM; IC50 [10]: > 1000 µM

SMILES | IC50 (Phosphodiesterase 1 [1]) | IC50 [2] | IC50 [3] | IC50 (Phosphodiesterase 1 [9]) | other results
CCCCOc1cc(C2CNC(=O)C2)ccc1OC (centres undefined) | > 0.001 M | 13 µM | > 1000 µM |  | 
COc1cc2c(cc1OC)[C@@H]1CNC(=O)[C@H]1CC2 |  |  |  |  | IC50 [7]: 138 µM; IC50 (Phosphodiesterase 1 [8]): > 0.001 M; IC50 [5]: > 1000 µM
COc1ccc(C2CNC(=O)C2C(=O)O)cc1OC (centres undefined) |  |  |  | > 0.001 M | IC50 [10]: > 1000 µM
COc1ccc(C2CC(=O)N(C)C2)cc1OC (centres undefined) |  |  |  | > 0.001 M | IC50 [10]: > 1000 µM
CCCCOc1cc(C2CN=C(S)C2)ccc1OC (centres undefined) |  |  |  | > 0.001 M | IC50 [7]: 500 µM; IC50 [6]: 195 µM
COc1ccc(C2CNC(=O)C2)cc1OCCCC(=O)O (centres undefined) | > 0.001 M | 400 µM | > 1000 µM |  | 
CCOC(=O)C1C(=O)NCC1c1ccc(OC)c(OC)c1 (centres undefined) |  |  |  | > 0.001 M | IC50 [7]: 21 µM; IC50 [10]: > 1000 µM
COc1ccc(C2CCNC2)cc1OC.O=C(O)C(=O)O (centres undefined) |  |  |  | > 0.001 M | IC50 [11]: > 0.001 M; IC50 [10]: > 1000 µM
COc1cc2c(cc1OC)[C@H]1CC(=O)NC1C2 (some centres undefined) |  |  |  | > 0.001 M | IC50 [7]: 800 µM; IC50 [10]: > 1000 µM
CCCCNC(=O)CCCOc1cc(C2CNC(=O)C2)ccc1OC (centres undefined) | > 0.001 M | 16 µM | > 1000 µM |  | 
COc1ccc(C2CNC(=O)C2)cc1OCC(C)C (centres undefined) | > 0.001 M | 18 µM | > 1000 µM |  | 
C=C(C)COc1cc(C2CNC(=O)C2)ccc1OC (centres undefined) | > 0.001 M | 24 µM | > 1000 µM |  | 
COc1ccc(C2CNC(=O)C2)cc1OC (centres undefined) | > 0.001 M |  | > 1000 µM |  | 
CCCCOc1cc(CC2CNC(=O)N2)ccc1OC (centres undefined) [RO-201724] | 940 µM |  | 380 µM |  | 
COc1ccc(C2CNC(=O)C2)cc1OC1CCCC1 (centres undefined) [ROLIPRAM] | 2700 µM |  |  |  | 
COc1cc2c(cc1OC)-c1c/c(=N\c3c(C)cc(C)cc3C)n(C)c(=O)n1CC2 [TREQUINSIN] |  |  |  |  | IC50 [4]: 13 µM; IC50 [6]: 5 µM
